MDM2 E3 inh – Mdm2 E3 ligase (human) inhibition | Q00987 | cell-based MDM2 ubiquitination luciferase reporter, 2 h; 0 = plate control, 100 = twice control, blank-subtracted | signal enhancement, % at 5 µM | actives 0.11% (n = 210,000) | AID 1230;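 active = signal enhancement of 30% or more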;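 note: luminescence tracks abundance of the self-degrading MDM2-luciferase fusion protein; higher signal means inhibition of MDM2 E3 ligase activity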
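Material: stable MDM2–luciferase fusion reporter cells / Quantity: 2000 cells/well / Dosing: single 5 µM compound dose, 0.2% final DMSO / Buffer or medium: DMEM / Schedule: 4 h cell settling then 2 h compound exposure, 37 °C / Detection: luminescence with SteadyLite reagent, 15 min at room temperature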
Hck-Nef inh – blocks Nef-activated human Hck kinase | actives 0.68% (n = 220,000) | Recombinant Hck-YEEI plus Nef, Z-Lyte FRET kinase assay | AID 463187 | P08631 | inhibition, % at 20 µM;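 active = Hck-Nef kinase inhibition above about 50%, limit read from the data; inactive = inhibition below that limit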;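 note: 0% = DMSO with Hck plus Nef and 100% = Hck alone without Nef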
14-3-3 Bad PPI – disrupts binding of bovine 14-3-3 zeta to phospho-Bad peptide; P63103; TR-FRET 14-3-3zeta/Dy647-pBad peptide displacement, 1 h; inhibition, % at 21.7 µM; actives 0.71% (n = 220,000); AID 781;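 active = inhibition above about 70%, limit read from the data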;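 note: 0% = full 14-3-3 plus peptide FRET controls and 100% = background without 14-3-3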
Target sequence (P63103 whole entry, looked up): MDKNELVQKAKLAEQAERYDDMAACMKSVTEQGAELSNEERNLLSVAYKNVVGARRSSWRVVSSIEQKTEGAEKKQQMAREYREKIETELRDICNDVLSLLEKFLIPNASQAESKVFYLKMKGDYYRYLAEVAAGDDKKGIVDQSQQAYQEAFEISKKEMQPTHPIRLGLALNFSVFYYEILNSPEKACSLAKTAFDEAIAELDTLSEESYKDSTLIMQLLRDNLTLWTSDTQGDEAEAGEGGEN
Wee1 stabilizer – blocks degradation of human Wee1 kinase; P30291; HeLa Luc-Wee1K328M stability, luciferase luminescence; 100% = proteasome inhibitor MG132 effect; reporter increase, % at 5 µM; actives 1.2% (n = 220,000); AID 1321;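 active = activation above the mean of all tested compounds plus 3 SD, set per screening run, cut at about 8.8% in these data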;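 note: cells exposed to compound for 20 h before luminescence read; 0% = DMSO alone and 100% = MG132 at 30 µM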
TbHK1 inh – blocks Trypanosoma brucei hexokinase 1 activity; recombinant TbHK1, G6PDH-coupled NADH A340; inhibition, % at 10 µM; actives 0.11% (n = 220,000);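 active = inhibition of 50% or more in the single-dose primary screen; inactive = inhibition below 50%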
Hck-Nef confirm – confirmation of Hck-Nef kinase inhibitors. calls only at 10 µM. AID 463188. actives 28% (n = 1,300). shares compounds with Hck-Nef inh. Recombinant Hck-YEEI:Nef, Z-Lyte FRET kinase assay;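 active = average inhibition of at least 50%, with Z-scores no higher than 3 in both the phospho-tyrosine peptide and fluorescence counterscreens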
The depositor's hits bear a star; i = inactive; . = not tested or not shown; + = active, no number; [ ] = another dose, or the depositor's remark. An excerpt weighted towards active compounds, which were near 2.7% of everything screened.

SMILES	MDM2 E3 inh	Hck-Nef inh	14-3-3 Bad PPI	Wee1 stabilizer	TbHK1 inh	Hck-Nef confirm
O=C(N/N=C/c1cccc([N+](=O)[O-])c1)c1cccc2cc[nH]c12	-13	20	-20	-1	-3	.
O=c1cc(-c2ccccc2)nc2c(-c3ccccc3)c(C(F)(F)F)[nH]n12	-8	57*	-2	-4	-10	i
COc1ccc(/C=N/Nc2nc(-c3ccc(C)cc3)c(NC(C)=O)s2)cc1	-15	83*	-12	1	-36	i
O=C(N/N=C/c1cccc([N+](=O)[O-])c1)c1ccccc1-n1cccc1	-6	58*	5	-1	-4	i
Cn1c(COc2ccc(Br)cc2)nnc1SC1CCc2ccccc2C1=O (stereo not given)	4	51*	4	-3	11	i
CCN(CC)c1ccc2cc(C(N)=O)c(=N)oc2c1	-4	22	-2	8	8	.
CC1=C(C(=O)OCC2CCCO2)C(c2ccc(C)cc2)C2=C(CCCC2=O)N1 (stereo not given)	-2	63*	-3	-1	-17	i
O=C1Nc2ccccc2N=C(c2ccccc2)c2ccccc21	-10	7	-15	3	-7	.
Cc1ccccc1NC(=O)CN1C(=O)S/C(=C\c2cccn2-c2cccc(C(=O)O)c2)C1=O	-25	9	-10	0	9	.
Cc1ccc(C(=O)NC(C)c2nc3ccccc3n2CC(=O)Nc2c(C)cc(C)cc2C)cc1 (stereo not given)	.	57*	25	2	-14	i
O=C(CN1CC[n+]2c(-c3cccs3)csc21)c1ccc(-c2ccccc2)cc1	-50	143*	-13	5	-5	+
CCc1cc2c(-c3ccccc3)cc(=O)oc2c(CN2CCOCC2)c1O	-17	-1	-8	-1	-22	.
O=C(N/N=C/c1coc2ccccc2c1=O)c1ccccc1	-13	87*	-10	0	-4	i
CCOC(=O)C1CCCN(Cc2nc(Cc3ccccc3Cl)no2)C1 (stereo not given)	0	0	-11	-1	-6	.
CCOC(=O)c1cc(-c2ccc(/C=C3/C(=O)NC(=O)C(C#N)=C3C)o2)ccc1Cl	-10	81*	77*[fluorescence artefact?]	-1	-15	+
Cn1cc(/C=C(\C#N)C(=O)Nc2cccc([N+](=O)[O-])c2)c2ccccc21	-88	62*	69	0	6	i
O=S(=O)(O)c1cccc(N=Nc2c(O)ccc3ccccc23)c1	-9	85*	2	3	1	+
C=CCc1ccc(OCC(O)CO)c(OC)c1 (stereo not given)	-6	2	-2	0	-3	.
N=C1S/C(=C\c2ccc(-c3cccc(Cl)c3)o2)C(=O)N1c1nccs1	36*	51*	74*[fluorescence artefact?]	0	5	i
Cc1ccc(Nc2nnc(SCC(=O)NCCN3C(=O)CSC3=O)s2)cc1	-15	3	1	0	-7	.
CCCCCCCCCCCCCCCCn1cc[n+](CC(C)=O)c1	-11	63*	98*	-2	39	i
COc1ccc(C(=O)n2cc(C(=O)c3cc(C)ccc3O)cn2)cc1OC	1	67*	2	-3	-5	+
Cc1ccc(C2=NOC(=O)/C2=C\C=C\c2ccccc2)cc1	0	56*	-5	-1	2	i
NC(=O)C1CCN(Cc2nc(-c3cccs3)no2)CC1	-15	-20	-1	-1	-2	.
CCOc1ccc(S(=O)(=O)N2CCCCC2)c(C)c1C	-12	83*	1	-1	6	i
SMILES	MDM2 E3 inh	Hck-Nef inh	14-3-3 Bad PPI	Wee1 stabilizer	TbHK1 inh	Hck-Nef confirm
COc1ccc(O)c(/C=c2/sc3nc4cc(C)c(C)cc4n3c2=O)c1	-33	0	2	-2	-1	.
CN(C)/C=C(/C(=O)c1ccc(Cl)cc1Cl)S(=O)(=O)c1ccc(Cl)cc1	1	0	-7	1	5	.
O=C(c1cnn(C(=O)c2ccc(O)cc2)c1)c1ccccc1O	-5	44	-19	-4	-12	.
C/C(=N\NC(=O)c1c(C)nc2ccccn12)c1ccco1	-12	13	-1	0	-28	.
CCOc1ccccc1C(=O)Nc1ccc2nc(N3CCN(c4ncccn4)CC3)cc(C)c2c1	.	64*	.	-2	-26	+
CCC1=NN2C(=N)/C(=C/c3c(C)nn(-c4ccccc4)c3Cl)C(=O)N=C2S1	11	10	0	-4	-16	.
CCOc1ccc(-c2nn(-c3ccccc3)cc2/C=C2\SC(=S)N(Cc3ccco3)C2=O)cc1	-9	0	4	6	-9	.
CNC(=S)NNC(=O)c1ccccc1F	-12	21	-10	1	-3	.
Cc1ccc(C)c(NC(=O)c2cnn3ccccc23)c1	-8	67*	10	3	-3	+
O=S(=O)(c1ccccc1)N1CCN(CC2CC3C=CC2C3)CC1 (stereo not given)	-19	-6	6	2	-1	.
COCc1cc(C)nc2sc(C(=O)NCCO)c(-n3cccc3)c12	-6	6	-13	2	6	.
O=C(Cn1nc(Cc2cccnc2)c2ccccc2c1=O)NCc1ccc(F)cc1	-27	1	13	-1	-9	.
O=c1c2ccccc2nc2c3ccccc3c(Cl)nn12	4	19	-6	5	-11	.
CCN1/C(=C\C=C2\C(=O)N(C)C(=S)N2C)Sc2ccccc21	-6	72*	0	-1	0	i
CCN(CC)C(=O)C1CCCN(Cc2ccc(N(C)C)cc2)C1 (stereo not given)	-4	.	48	.	.	.
COC(=O)CNC(=O)CCc1nnc(C2(c3ccc(Cl)cc3)CCC2)o1	3	31	0	0	6	.
COc1ccc(N=Nc2nc3ccc(Br)cc3n2C)cc1	-33	0	4	9.9*	7	.
O=C(Nc1ccc2oc(=O)ccc2c1)c1ccc(-c2cccc(Cl)c2)o1	.	65*	92*	0	-8	i
Nc1[nH]nc2ncc3cc4ccccc4nc3c12	0	67*	-8	-2	-9	.
Cc1ccc(S(=O)(=O)Nc2c(C)nc3nc[nH]n3c2=O)c(C)c1	-1	16	-8	-4	1	.
CCOc1ccc(S(=O)(=O)N2CCN(C)CC2)c(C)c1C	-18	4	-7	-2	2	.
C=CCN=c1scc(-c2ccco2)n1/N=C/c1ccc(O)c(O)c1O	-19	56*	17	-2	-3	i
